From ChEMBL document CHEMBL5705890, “Antitumor activity of an allosteric inhibitor of centromere-associated protein-E” (Proc Natl Acad Sci U S A, 2010)

Assays:
NCI-H2052 = experiment: Anticancer activity against human NCI-H2052 cells assessed as cell doubling measured for 72 hrs by DAPI staining based analysis; format: functional
SK-MEL3 = experiment: Anticancer activity against human SK-MEL3 cells assessed as cell growth inhibition measured after 72 hrs by DAPI staining based analysis; format: functional
A673 = experiment: Anticancer activity against human A673 cells assessed as cell growth inhibition measured after 72 hrs by DAPI staining based analysis; format: functional
How it was run: (§1)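 Cells were seeded and, after 24 h, DNA content was read as T0. Cells were then exposed to varying drug concentrations for a further 72 h (T72). Fixed cells were DAPI-stained and DNA content measured by automated imaging. T72 values were normalized to T0. GI50 is the concentration giving 50% growth inhibition between T0 and Ymax, obtained by curve fitting.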

CWR22R = experiment: Anticancer activity against human 22Rv1 cells assessed as cell growth inhibition measured after 72 hrs by DAPI staining based analysis; format: functional; how it was run: as §1
TK-10 = experiment: Anticancer activity against human TK-10 cells assessed as cell doubling measured for 72 hrs by DAPI staining based analysis; format: functional
SH-4 = experiment: Anticancer activity against human SH-4 cells assessed as cell doubling measured for 72 hrs by DAPI staining based analysis; format: functional
HPAF-II = experiment: Anticancer activity against human HPAF-II cells assessed as cell growth inhibition measured after 72 hrs by DAPI staining based analysis; format: functional
A549 = experiment: Antitumor activity against human A549 cells in xenograft model assessed as tumor growth delay at 62.5 mg/kg relative to control; format: functional
NCI-H295R = experiment: Anticancer activity against human NCI-H295R cells assessed as cell doubling measured for 72 hrs by DAPI staining based analysis; format: functional
[1] = Anticancer activity against human MV-522 cells assessed as cell doubling measured for 72 hrs by DAPI staining based analysis; format: functional
T84 = experiment: Anticancer activity against human T84 cells assessed as cell doubling measured for 72 hrs by DAPI staining based analysis; format: functional
[2] = Anticancer activity against human C32TG cells assessed as cell doubling measured for 72 hrs by DAPI staining based analysis; format: functional
[3] = Anticancer activity against human KHOS-240S cells assessed as cell growth inhibition measured after 72 hrs by DAPI staining based analysis; format: functional
A-431 = experiment: Anticancer activity against human A-431 cells assessed as cell growth inhibition measured after 72 hrs by DAPI staining based analysis; format: functional; how it was run: as §1
BT-474 [4] = experiment: Anticancer activity against human BT-474 cells assessed as cell growth inhibition measured after 72 hrs by DAPI staining based analysis; format: functional
How it was run: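 Cells were seeded, and DNA content at 24 h after seeding (T0) was read by imaging of fixed, DAPI-stained cells. Cells were then exposed to a range of drug concentrations for a further 72 h (T72) and DNA content was read again. T72 values were normalized to T0, and GI50 was taken from curve fits as the concentration giving 50% growth inhibition relative to T0 and Ymax.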

MX1 = experiment: Antitumor activity against human MX1 cells in xenograft model assessed as difference between median time to endpoint time of treated versus control group at 125 mg/kg; format: functional
A-427 = experiment: Anticancer activity against human A-427 cells assessed as cell growth inhibition measured after 72 hrs by DAPI staining based analysis; format: functional; how it was run: as §1
Caov-3 cell line = experiment: Anticancer activity against human Caov-3 cells assessed as cell doubling measured for 72 hrs by DAPI staining based analysis; format: functional
NCI-H716 = experiment: Anticancer activity against human NCI-H716 cells assessed as cell doubling measured for 72 hrs by DAPI staining based analysis; format: functional
Centromere protein E = Centromere protein E (Canis lupus familiaris, UniProt A0A8P0P634); experiment: Binding affinity to wild-type dog CENP-E assessed as inhibition constant
Centromere protein E, sequence (A0A8P0P634 whole entry): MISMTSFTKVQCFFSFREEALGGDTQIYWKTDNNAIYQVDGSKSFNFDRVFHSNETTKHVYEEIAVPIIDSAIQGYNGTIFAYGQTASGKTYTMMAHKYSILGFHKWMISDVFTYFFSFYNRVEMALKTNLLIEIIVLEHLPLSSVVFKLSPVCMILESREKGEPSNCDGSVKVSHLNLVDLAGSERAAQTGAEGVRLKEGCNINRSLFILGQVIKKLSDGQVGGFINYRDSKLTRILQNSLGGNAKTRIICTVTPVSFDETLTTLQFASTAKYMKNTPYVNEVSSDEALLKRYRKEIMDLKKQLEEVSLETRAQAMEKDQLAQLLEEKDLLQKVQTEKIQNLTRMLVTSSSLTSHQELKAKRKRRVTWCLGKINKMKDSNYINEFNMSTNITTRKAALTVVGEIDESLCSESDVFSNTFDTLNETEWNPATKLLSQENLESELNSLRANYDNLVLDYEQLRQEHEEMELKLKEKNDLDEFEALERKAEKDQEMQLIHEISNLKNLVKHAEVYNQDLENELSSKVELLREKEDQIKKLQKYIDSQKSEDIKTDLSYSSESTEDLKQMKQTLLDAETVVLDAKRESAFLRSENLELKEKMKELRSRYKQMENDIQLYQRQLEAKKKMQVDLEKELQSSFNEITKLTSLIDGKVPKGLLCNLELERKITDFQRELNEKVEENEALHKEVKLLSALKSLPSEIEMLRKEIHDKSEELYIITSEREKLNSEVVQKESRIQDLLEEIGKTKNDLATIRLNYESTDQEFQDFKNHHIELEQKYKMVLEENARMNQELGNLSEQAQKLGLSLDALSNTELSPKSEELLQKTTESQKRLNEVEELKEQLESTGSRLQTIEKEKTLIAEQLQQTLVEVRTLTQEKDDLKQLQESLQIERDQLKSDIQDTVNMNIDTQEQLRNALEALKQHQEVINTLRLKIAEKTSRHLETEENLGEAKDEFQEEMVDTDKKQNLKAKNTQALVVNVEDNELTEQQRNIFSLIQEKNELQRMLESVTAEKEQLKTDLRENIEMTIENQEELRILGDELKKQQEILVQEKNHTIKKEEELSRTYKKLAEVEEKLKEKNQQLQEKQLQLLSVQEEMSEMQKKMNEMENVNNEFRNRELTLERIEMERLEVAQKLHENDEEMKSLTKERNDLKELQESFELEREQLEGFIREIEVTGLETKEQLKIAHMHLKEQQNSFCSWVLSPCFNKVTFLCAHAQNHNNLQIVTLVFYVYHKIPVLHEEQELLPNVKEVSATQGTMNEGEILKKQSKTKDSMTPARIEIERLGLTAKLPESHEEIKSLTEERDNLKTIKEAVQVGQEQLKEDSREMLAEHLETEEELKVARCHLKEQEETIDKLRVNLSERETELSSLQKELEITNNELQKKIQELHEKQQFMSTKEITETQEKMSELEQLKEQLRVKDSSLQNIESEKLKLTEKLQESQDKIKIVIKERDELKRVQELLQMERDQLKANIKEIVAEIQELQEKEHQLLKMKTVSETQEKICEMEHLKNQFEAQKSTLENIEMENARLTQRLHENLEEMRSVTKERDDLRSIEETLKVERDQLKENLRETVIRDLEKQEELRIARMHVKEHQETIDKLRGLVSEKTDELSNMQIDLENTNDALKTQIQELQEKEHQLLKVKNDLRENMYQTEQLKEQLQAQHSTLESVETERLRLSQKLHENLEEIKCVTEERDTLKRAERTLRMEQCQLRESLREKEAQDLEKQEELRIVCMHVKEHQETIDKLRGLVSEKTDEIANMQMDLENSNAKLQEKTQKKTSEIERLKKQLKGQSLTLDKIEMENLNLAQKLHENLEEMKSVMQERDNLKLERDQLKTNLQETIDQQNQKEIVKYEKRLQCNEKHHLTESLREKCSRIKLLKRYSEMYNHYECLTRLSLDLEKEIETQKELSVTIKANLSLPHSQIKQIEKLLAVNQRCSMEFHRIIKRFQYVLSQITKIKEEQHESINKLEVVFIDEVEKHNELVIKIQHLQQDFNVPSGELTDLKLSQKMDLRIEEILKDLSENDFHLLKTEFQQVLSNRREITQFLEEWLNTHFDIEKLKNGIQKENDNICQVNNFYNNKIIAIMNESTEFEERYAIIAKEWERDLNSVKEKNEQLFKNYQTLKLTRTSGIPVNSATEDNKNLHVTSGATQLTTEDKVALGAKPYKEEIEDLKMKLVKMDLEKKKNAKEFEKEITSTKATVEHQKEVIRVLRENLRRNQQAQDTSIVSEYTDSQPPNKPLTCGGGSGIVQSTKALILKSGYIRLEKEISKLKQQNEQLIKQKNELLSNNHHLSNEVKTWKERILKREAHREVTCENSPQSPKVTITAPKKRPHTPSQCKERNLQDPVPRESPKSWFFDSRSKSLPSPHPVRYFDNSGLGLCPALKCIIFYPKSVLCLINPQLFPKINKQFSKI

SK-LMS-1 = experiment: Anticancer activity against human SK-LMS-1 cells assessed as cell growth inhibition measured after 72 hrs by DAPI staining based analysis; format: functional
[5] = target: Centromere-associated protein E (Homo sapiens, UniProt Q02224, K184T); experiment: Binding affinity to human CENP-E K184T mutant assessed as inhibition constant
Centromere-associated protein E (Homo sapiens, UniProt Q02224, K184T), sequence (Q02224 whole entry K184T): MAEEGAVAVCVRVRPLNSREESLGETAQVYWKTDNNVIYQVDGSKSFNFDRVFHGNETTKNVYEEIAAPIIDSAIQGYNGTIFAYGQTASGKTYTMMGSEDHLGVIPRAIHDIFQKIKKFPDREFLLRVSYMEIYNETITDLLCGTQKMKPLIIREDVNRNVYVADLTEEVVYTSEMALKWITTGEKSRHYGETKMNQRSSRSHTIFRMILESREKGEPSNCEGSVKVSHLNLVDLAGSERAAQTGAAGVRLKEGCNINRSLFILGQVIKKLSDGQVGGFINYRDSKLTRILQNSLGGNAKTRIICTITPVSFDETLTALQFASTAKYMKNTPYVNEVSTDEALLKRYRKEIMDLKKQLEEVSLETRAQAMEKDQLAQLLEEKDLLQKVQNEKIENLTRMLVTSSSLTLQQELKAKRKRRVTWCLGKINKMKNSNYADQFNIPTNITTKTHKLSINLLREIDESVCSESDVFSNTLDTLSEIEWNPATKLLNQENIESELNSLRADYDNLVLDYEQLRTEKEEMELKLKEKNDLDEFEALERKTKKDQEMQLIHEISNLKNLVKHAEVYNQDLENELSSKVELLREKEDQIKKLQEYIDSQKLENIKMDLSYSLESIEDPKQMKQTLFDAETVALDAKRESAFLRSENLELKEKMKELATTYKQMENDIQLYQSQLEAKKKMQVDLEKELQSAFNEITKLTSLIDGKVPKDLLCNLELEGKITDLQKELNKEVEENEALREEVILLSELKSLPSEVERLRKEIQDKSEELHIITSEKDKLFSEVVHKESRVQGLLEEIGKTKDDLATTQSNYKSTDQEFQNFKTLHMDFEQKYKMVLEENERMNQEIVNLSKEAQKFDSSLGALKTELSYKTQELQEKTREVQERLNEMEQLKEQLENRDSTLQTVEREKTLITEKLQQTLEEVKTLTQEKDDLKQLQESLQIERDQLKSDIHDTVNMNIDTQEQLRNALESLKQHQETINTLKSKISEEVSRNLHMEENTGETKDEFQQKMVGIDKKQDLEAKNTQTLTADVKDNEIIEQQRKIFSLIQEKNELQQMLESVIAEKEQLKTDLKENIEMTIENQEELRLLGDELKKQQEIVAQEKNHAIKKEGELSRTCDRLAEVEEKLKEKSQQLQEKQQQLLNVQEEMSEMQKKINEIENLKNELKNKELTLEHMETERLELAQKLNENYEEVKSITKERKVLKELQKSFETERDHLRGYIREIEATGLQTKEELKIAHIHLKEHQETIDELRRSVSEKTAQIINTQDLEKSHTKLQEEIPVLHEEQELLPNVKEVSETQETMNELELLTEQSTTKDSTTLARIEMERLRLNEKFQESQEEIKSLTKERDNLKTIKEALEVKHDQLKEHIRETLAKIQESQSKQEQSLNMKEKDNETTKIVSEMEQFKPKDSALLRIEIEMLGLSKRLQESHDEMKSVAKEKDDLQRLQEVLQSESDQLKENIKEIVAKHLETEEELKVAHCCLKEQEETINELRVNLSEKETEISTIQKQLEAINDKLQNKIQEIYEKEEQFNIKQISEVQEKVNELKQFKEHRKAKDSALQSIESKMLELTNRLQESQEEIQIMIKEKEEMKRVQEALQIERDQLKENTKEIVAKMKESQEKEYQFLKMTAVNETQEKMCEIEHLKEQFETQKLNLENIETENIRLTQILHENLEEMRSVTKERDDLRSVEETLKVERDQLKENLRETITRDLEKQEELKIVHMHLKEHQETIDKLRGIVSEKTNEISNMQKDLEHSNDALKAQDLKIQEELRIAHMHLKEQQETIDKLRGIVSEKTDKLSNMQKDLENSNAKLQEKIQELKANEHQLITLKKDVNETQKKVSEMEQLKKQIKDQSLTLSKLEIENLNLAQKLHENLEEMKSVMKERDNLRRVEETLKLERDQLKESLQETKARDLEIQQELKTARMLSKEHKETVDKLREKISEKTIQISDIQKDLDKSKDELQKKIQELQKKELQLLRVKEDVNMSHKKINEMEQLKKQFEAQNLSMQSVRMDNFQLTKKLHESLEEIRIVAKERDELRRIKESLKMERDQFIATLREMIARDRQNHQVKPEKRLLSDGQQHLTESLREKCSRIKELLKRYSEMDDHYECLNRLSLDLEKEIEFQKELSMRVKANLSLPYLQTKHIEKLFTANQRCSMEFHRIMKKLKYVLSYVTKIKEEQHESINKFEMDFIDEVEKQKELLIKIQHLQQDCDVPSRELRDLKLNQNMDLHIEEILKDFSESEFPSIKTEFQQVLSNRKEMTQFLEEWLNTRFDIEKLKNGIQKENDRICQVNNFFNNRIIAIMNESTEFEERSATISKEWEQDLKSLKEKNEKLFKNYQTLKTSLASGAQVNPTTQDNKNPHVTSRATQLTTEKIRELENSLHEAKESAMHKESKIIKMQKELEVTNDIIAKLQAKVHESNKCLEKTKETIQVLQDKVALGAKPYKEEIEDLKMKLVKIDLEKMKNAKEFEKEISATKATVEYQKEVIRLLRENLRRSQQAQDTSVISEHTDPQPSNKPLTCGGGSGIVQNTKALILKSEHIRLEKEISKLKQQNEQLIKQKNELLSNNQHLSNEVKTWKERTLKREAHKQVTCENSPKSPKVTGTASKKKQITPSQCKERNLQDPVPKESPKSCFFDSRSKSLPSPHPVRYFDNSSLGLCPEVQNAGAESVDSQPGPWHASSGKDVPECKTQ

COLO 205 = experiment: Antitumor activity against human COLO 205 cells in xenograft model assessed as difference between median time to endpoint time of treated versus control group at 125 mg/kg; format: functional
SW684 = experiment: Anticancer activity against human SW684 cells assessed as cell doubling measured for 72 hrs by DAPI staining based analysis; format: functional
ST486 [6] = experiment: Anticancer activity against human ST486 cells assessed as cell growth inhibition measured after 72 hrs by DAPI staining based analysis; format: functional
BV-173 = experiment: Anticancer activity against human BV-173 cells assessed as cell doubling measured for 72 hrs by DAPI staining based analysis; format: functional
ST486 [7] = experiment: Anticancer activity against human ST486 cells assessed as cell doubling measured for 72 hrs by DAPI staining based analysis; format: functional
NCI-H661 = experiment: Anticancer activity against human NCI-H661 cells assessed as cell growth inhibition measured after 72 hrs by DAPI staining based analysis; format: functional
[8] = Anticancer activity against human SCC-13 cells assessed as cell doubling measured for 72 hrs by DAPI staining based analysis; format: functional
BT-474 [9] = experiment: Anticancer activity against human BT-474 cells assessed as cell doubling measured for 72 hrs by DAPI staining based analysis; format: functional
EKVX = experiment: Anticancer activity against human EKVX cells assessed as cell doubling measured for 72 hrs by DAPI staining based analysis; format: functional
UACC-257 = experiment: Anticancer activity against human UACC-257 cells assessed as cell doubling measured for 72 hrs by DAPI staining based analysis; format: functional
M14 = experiment: Anticancer activity against human M14 cells assessed as cell doubling measured for 72 hrs by DAPI staining based analysis; format: functional
DLD-1 = experiment: Anticancer activity against human DLD-1 cells assessed as cell growth inhibition measured after 72 hrs by DAPI staining based analysis; format: functional
How it was run: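 Cells seeded, DAPI-stained DNA content of fixed cells read by imaging 24 h after seeding (T0), and again after a further 72 h exposure to a range of drug concentrations (T72). T72 values were normalized to T0. Curve fits gave the concentration producing 50% growth inhibition relative to T0 and Ymax (GI50).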

[10] = target: Centromere-associated protein E (Homo sapiens, UniProt Q02224); experiment: Uncompetitive binding affinity to microtubule-stimulated ATPase activity of C-terminal 6-his-tagged CENP-E (2 to 340 residues)(unknown origin) expressed in Escherichia coli BL21(DE3) assessed as apparent inhibition constant; conditions: read-out: Ki(app)
Centromere-associated protein E (Homo sapiens, UniProt Q02224), sequence (Q02224 whole entry, the tested form may be a part): as the sequence (Q02224 whole entry K184T) above, with T184K counted along it
How it was run: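 CENP-E motor domain (residues 2–340, C-terminal 6-his, from E. coli BL21(DE3)) run in MT-stimulated ATPase with 500 μM ATP, 5 μM paclitaxel-stabilized MT, 1 nM enzyme in PEM25 buffer, pH 6.8. Apparent Ki taken from the concentration-response curves with explicit correction for enzyme concentration.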

SiHa = experiment: Anticancer activity against human SiHa cells assessed as cell doubling measured for 72 hrs by DAPI staining based analysis; format: functional
[11] = target: Centromere-associated protein E (Homo sapiens, UniProt Q02224, I182L/T183A); experiment: Binding affinity to human CENP-E I182L/T183A mutant assessed as inhibition constant
Centromere-associated protein E (Homo sapiens, UniProt Q02224, I182L/T183A), sequence (Q02224 whole entry I182L/T183A): as the sequence (Q02224 whole entry K184T) above, with I182L, T183A, T184K counted along it

CC(C)Oc1ccc(C(=O)N[C@H](CNC(=O)CN(C)C)Cc2ccc(-c3cn4cccc([C@H](C)O)c4n3)cc2)cc1Cl [GSK-923295A]
Activity (NCI-H2052): 2.09
GI50 (SK-MEL3): 30 nM
GI50 (A673): 23 nM
GI50 (CWR22R): 29 nM
Activity (TK-10): 1.94
Activity (SH-4): 3.12
GI50 (HPAF-II): 5030 nM
Activity (A549): 11%
Activity (NCI-H295R): 1.52
Activity [1]: 2.81
Activity (T84): 2.77
Activity [2]: 1.21
GI50 [3]: 37 nM
GI50 (A-431): 21 nM
GI50 (BT-474 [4]): 110 nM
Time (MX1): 6.9 days
GI50 (A-427): 97 nM
Activity (Caov-3 cell line): 2.17
Activity (NCI-H716): 1.41
Ki (Centromere protein E): 1.6 nM
GI50 (SK-LMS-1): 30 nM
Ki [5]: 12 nM
Time (COLO 205): >74 days
Activity (SW684): 1.13
GI50 (ST486 [6]): 26 nM
Activity (BV-173): 2.16
Activity (ST486 [7]): 2.46
GI50 (NCI-H661): 22 nM
Activity [8]: 3.39
Activity (BT-474 [9]): 1.17
Activity (EKVX): 2.69
Activity (UACC-257): 1.79
Activity (M14): 2.27
GI50 (DLD-1): 60 nM
Ki [10]: 3.2 nM
Activity (SiHa): 2.36
Ki [11]: 61 nM
